Reference: ChEMBL document CHEMBL4024758, “Structure-Based Design and Discovery of New M2 Receptor Agonists” (J Med Chem, 2017)
pEC50, pKi: −log10 of the molar value. Active and inactive are the calls of the source. No cut-off for these calls is given here.

Columns and labels:
[1] = molecular target: T1, Muscarinic acetylcholine receptor M2 (Homo sapiens, UniProt P08172); assay: Displacement of [3H]N-methyl-scopolamine bromide from human recombinant muscarinic M2 receptor expressed in HEK293T cell membranes after 1 hr by liquid scintillation counting method; parameters: species or system HEK-293T
T1 sequence (P08172 whole entry): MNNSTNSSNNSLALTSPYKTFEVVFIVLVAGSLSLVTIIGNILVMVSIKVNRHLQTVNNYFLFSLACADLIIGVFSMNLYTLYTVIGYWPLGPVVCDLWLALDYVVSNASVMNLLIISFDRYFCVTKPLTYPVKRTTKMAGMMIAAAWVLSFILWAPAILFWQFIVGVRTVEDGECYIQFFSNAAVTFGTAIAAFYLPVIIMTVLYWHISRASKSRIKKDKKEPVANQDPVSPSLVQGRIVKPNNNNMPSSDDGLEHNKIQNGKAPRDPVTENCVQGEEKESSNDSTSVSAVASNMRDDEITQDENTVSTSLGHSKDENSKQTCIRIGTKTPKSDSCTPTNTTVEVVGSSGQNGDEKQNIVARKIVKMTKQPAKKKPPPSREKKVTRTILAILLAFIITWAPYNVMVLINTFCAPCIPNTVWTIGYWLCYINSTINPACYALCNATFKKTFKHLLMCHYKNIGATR

[2] = molecular target: T2, Muscarinic acetylcholine receptor M1 (Homo sapiens, UniProt P11229); assay: Displacement of [3H]N-methyl-scopolamine bromide from human recombinant muscarinic M1 receptor expressed in HEK293T cell membranes after 1 hr by liquid scintillation counting method; format: cell-based, HEK-293T
T2 sequence (P11229 whole entry): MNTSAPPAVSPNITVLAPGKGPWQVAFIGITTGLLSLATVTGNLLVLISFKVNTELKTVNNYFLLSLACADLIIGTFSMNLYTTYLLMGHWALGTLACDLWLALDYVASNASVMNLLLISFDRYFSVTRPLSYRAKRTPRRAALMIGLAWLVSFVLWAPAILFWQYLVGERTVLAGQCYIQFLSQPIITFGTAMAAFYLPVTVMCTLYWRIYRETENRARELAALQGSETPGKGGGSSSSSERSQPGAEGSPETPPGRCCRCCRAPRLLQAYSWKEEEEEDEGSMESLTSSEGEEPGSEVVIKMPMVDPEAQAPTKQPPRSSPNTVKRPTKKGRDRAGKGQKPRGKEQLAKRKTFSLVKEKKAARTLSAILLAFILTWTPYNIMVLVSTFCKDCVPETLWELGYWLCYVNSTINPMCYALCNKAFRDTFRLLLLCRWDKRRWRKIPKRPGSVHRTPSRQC

[3] = molecular target: Muscarinic acetylcholine receptor M3 (Homo sapiens, UniProt P20309); assay: Displacement of [3H]N-methyl-scopolamine bromide from human recombinant muscarinic M3 receptor expressed in HEK293T cell membranes after 1 hr by liquid scintillation counting method; format: cell-based, HEK-293T
[4] = molecular target: T1, Muscarinic acetylcholine receptor M2; assay: Agonist activity at human recombinant muscarinic M2 receptor co-expressed with Galphaqi5-HA in African green monkey COS7 cells assessed as IP accumulation after 2 hrs in presence of myo-[3H]inositol by liquid scintillation counting method; format: functional
[5] = molecular target: T3, Muscarinic acetylcholine receptor M2 (Homo sapiens) (UniProt P08172); assay: Agonist activity at human recombinant muscarinic M2 receptor co-expressed with Galphaqi5-HA in African green monkey COS7 cells assessed as IP accumulation after 2 hrs in presence of myo-[3H]inositol by liquid scintillation counting method relative to carbachol; format: functional
T3 sequence (whole entry): T1 sequence (P08172 whole entry)

[6] = molecular target: T3, Muscarinic acetylcholine receptor M2 (Homo sapiens); assay: Agonist activity at human recombinant muscarinic M2 receptor co-expressed with Galphaqi5-HA in African green monkey COS7 cells assessed as IP accumulation at 100 uM after 2 hrs in presence of myo-[3H]inositol by liquid scintillation counting method relative to carbachol; format: functional
[7] = molecular target: T3, Muscarinic acetylcholine receptor M2 (Homo sapiens); assay: Agonist activity at Gi/o coupled recombinant human M2 mAChR expressed in CHO-FlpIn cells assessed as IP-one accumulation after 40 mins by HTRF assay; format: cell-based
Method in brief: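 Stably transfected CHO-FlpIn whole cells, 20000/well, grown overnight at 37 °C with 5% CO2. Cells were washed with PBS, then held 60 min at 37 °C in HEPES stimulation buffer with 50 mM LiCl, pH 7.4. ACh or test ligand was added and incubated 40 min.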

[8] = molecular target: Neuronal acetylcholine receptor; alpha4/beta2 (Homo sapiens, UniProt P17787+P43681); assay: Displacement of [3H]cytisine from alpha4beta2 nAChR expressed in human recombinant SH-SY5Y cell membranes after 120 mins
Neuronal acetylcholine receptor; alpha4/beta2, sequence (P17787 whole entry): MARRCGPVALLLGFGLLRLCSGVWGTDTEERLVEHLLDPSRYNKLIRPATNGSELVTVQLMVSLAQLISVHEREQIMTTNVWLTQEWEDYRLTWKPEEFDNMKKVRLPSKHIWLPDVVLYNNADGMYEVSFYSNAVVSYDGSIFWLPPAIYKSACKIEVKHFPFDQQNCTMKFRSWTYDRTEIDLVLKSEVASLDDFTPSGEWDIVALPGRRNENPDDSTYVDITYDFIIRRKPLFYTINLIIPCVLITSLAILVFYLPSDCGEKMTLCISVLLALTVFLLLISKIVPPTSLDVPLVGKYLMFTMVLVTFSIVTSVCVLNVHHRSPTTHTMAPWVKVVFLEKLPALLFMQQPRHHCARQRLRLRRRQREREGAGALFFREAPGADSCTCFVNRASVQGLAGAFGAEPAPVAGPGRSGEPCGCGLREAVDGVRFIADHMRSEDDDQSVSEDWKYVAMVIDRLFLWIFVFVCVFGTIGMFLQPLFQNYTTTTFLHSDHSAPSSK
Neuronal acetylcholine receptor; alpha4/beta2, sequence (P43681 whole entry): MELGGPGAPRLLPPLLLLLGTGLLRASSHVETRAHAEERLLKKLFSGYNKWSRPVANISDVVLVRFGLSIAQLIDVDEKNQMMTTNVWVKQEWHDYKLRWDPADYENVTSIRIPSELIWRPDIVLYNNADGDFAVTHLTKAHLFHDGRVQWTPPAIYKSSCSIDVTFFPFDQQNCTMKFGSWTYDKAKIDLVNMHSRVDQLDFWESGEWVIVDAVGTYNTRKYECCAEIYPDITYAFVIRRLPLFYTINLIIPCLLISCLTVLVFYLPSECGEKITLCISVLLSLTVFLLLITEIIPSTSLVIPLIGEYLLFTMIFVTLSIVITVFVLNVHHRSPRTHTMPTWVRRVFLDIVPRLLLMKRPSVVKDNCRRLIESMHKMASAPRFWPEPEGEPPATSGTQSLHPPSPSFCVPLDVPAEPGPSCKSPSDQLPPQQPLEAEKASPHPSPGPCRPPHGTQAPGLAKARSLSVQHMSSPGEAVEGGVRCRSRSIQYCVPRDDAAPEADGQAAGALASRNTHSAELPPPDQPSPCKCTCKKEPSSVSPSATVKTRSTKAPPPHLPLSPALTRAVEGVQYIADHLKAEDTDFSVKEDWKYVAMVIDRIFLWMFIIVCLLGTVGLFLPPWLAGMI

Muscarinic acetylcholine receptor M3, sequence (P20309 whole entry): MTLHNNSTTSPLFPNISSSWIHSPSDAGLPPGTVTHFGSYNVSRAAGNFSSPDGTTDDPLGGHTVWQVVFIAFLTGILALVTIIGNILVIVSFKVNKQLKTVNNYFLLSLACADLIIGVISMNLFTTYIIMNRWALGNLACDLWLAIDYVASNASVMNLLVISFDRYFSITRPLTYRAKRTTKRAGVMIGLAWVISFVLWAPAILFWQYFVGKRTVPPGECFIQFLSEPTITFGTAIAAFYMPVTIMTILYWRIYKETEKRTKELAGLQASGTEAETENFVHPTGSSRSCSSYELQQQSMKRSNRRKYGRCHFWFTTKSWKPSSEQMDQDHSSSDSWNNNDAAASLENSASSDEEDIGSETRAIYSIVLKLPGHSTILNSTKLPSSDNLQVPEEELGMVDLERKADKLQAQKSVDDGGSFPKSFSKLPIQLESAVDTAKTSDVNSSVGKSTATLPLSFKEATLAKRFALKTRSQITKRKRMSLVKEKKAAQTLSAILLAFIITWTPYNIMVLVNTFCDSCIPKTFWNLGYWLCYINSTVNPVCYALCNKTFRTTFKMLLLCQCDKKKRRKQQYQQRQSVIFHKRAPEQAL

How did the pKi [1] turn out when `c1csc(COC2CCNC2)n1` (centres undefined) was run?
The pKi was 5.22.

And the pKi [2]?
Its pKi is 5.38.

And the pKi [3]?
Its pKi is 5.39.

And the pEC50 [4]?
The pEC50 was 5.00.

And the Emax [5]?
Its Emax is 74%.

With `COc1ccccc1C[N+](C)(C)C` as the molecule, how does the pKi [1] read?
Its pKi is less than 4.30.

What about the pKi [2] of the same molecule?
Its pKi is 4.59.

And the pKi [3]?
Its pKi is less than 4.30.

What about the pEC50 [4] of the same molecule?
Its pEC50 is 4.74.

And the Emax [5]?
The Emax was 51%.

How did the pKi [1] turn out when `CCOc1cccc(CC[N+](C)(C)C)c1` was run?
The pKi was 4.57.

And the pKi [2]?
The pKi was 4.38.

And the Emax [6]?
Its Emax is 40%.

What about the pKi [3] of the same molecule?
Its pKi is 4.37.

How did the pKi [1] turn out when `C[N+](C)(C)CCc1cccc(Cl)c1` was run?
The pKi was 5.32.

What about the pKi [2] of the same molecule?
The pKi was 5.35.

And the Emax [6]?
Its Emax is less than 10%.

And the pKi [3]?
Its pKi is 5.24.

Which results are given for `COc1cccc2c1CC(N(C)C)CC2` (centres undefined)?
pKi [1]: 5.92; pKi [2]: 5.70; pKi [3]: 6.08

Which results are given for `C[N+](C)(C)CCc1ccc2ccoc2c1`?
pKi [1]: 6.85; pKi [2]: 7.64; pKi [3]: 7.39; pEC50 [4]: 6.66; Emax [5]: -14%

`COc1cccc(C(O)C[N+](C)(C)C)c1` (centres undefined) was tested. Which pKi [1] did it give?
Its pKi is 4.54.

And the pKi [2]?
The pKi was 4.89.

And the Emax [6]?
Its Emax is less than 10%.

What about the pKi [3] of the same molecule?
The pKi was 4.92.

With `C[N+](C)(C)CC#CCOC1=NOCC1` as the molecule, how does the pKi [1] read?
Its pKi is 8.31.

What about the pKi [2] of the same molecule?
The pKi was 6.46.

And the pKi [3]?
Its pKi is 6.26.

What about the pEC50 [4] of the same molecule?
The pEC50 was 9.55.

What about the Emax [5] of the same molecule?
The Emax was 125%.

With `C[N+](C)(C)CCc1cccc(OC(F)(F)F)c1` as the molecule, how does the pKi [1] read?
Its pKi is 5.04.

What about the pKi [2] of the same molecule?
The pKi was 5.11.

What about the Emax [6] of the same molecule?
Its Emax is less than 10%.

What about the pKi [3] of the same molecule?
The pKi was 4.96.

Which results are given for `C[N+](C)(C)C1CCc2ccc3ccoc3c2C1` (centres undefined)?
pKi [1]: 6.10; pKi [2]: 6.42; pKi [3]: 6.16; pEC50 [4]: 5.64; Emax [5]: -8.3%

Which results are given for `C[N+]1(C)CCC(OCc2nccs2)C1` (centres undefined)?
pKi [1]: 5.00; pKi [2]: 5.21; pKi [3]: 4.92; pEC50 [4]: 5.00; Emax [5]: 28%

Which results are given for `COc1ccccc1CC[N+](C)(C)C`?
pKi [1]: 5.24; pKi [2]: 5.31; pKi [3]: 5.33; pEC50 [4]: 5.04; Emax [5]: 21%

`COc1cccc(C#CC[N+](C)(C)C)c1` was tested. Which pKi [1] did it give?
Its pKi is 4.30.

And the pKi [2]?
Its pKi is 4.70.

And the pKi [3]?
The pKi was 4.70.

`CC(=O)OCC[N+](C)(C)C` was tested. Which Activity [7] did it give?
The Activity was “inactive”.

`C[N+](C)(C)CCCc1ccc2ccoc2c1` was tested. Which pKi [1] did it give?
The pKi was 6.64.

And the pKi [2]?
The pKi was 7.20.

What about the pKi [3] of the same molecule?
Its pKi is 6.85.

What about the pEC50 [4] of the same molecule?
Its pEC50 is 7.57.

And the Emax [5]?
The Emax was 12%.

With `CNCCc1cccc(OC)c1` as the molecule, how does the pKi [1] read?
Its pKi is 6.00.

And the pKi [2]?
Its pKi is 6.13.

What about the pKi [3] of the same molecule?
Its pKi is 6.11.

And the pEC50 [4]?
Its pEC50 is 5.09.

And the Emax [5]?
The Emax was -12%.

`CN(C)C1CCc2cccc(O)c2C1` (centres undefined) was tested. Which pKi [1] did it give?
Its pKi is less than 4.30.

And the pKi [2]?
Its pKi is less than 4.30.

And the pKi [3]?
Its pKi is 4.55.

`C[N+](C)(C)C1CCc2cccc(O)c2C1` (centres undefined) was tested. Which pKi [1] did it give?
The pKi was 5.38.

And the pKi [2]?
The pKi was 5.54.

And the pKi [3]?
The pKi was 4.80.

Which results are given for `COc1cccc2c1C[N+](C)(C)CC2`?
pKi [1]: 5.20; pKi [2]: 4.77; pKi [3]: 5.24

What does the source list for `COc1cccc2c1CC[N+](C)(C)C2`?
pKi [1]: 4.59; pKi [2]: 4.85; pKi [3]: 4.62

What does the source list for `CN1CCC(COCc2cccnc2)C1` (centres undefined)?
pKi [1]: 4.41; pKi [2]: 4.42; Emax [6]: 38%; pKi [3]: 4.12; pEC50 [4]: < 4.00

How did the pKi [1] turn out when `c1cncc(COCC2CCNC2)c1` (centres undefined) was run?
The pKi was 4.96.

And the pKi [2]?
Its pKi is 4.74.

And the pKi [3]?
Its pKi is 4.44.

And the pEC50 [4]?
The pEC50 was 4.54.

And the Emax [5]?
Its Emax is 74%.

What about the pKi [8] of the same molecule?
Its pKi is 6.70.

Which results are given for `C[N+](C)(C)CCc1cccc(O)c1`?
pKi [1]: 4.85; pKi [2]: 4.70; pKi [3]: 4.89; pEC50 [4]: 5.00; Emax [5]: 44%

How did the pKi [1] turn out when `c1cncc(COC2CCCNC2)c1` (centres undefined) was run?
The pKi was 4.77.

And the pKi [2]?
The pKi was 5.00.

And the pKi [3]?
The pKi was 5.00.

What about the pEC50 [4] of the same molecule?
Its pEC50 is 4.89.

And the Emax [5]?
Its Emax is 60%.

And the pKi [8]?
Its pKi is 8.80.

How did the pKi [1] turn out when `COc1cccc(C2CC2C[N+](C)(C)C)c1` (centres undefined) was run?
Its pKi is 4.82.

What about the pKi [2] of the same molecule?
The pKi was 5.14.

What about the pKi [3] of the same molecule?
Its pKi is 5.06.

`COc1cccc2c1CCC(C[N+](C)(C)C)C2` (centres undefined) was tested. Which pKi [1] did it give?
Its pKi is 4.85.

What about the pKi [2] of the same molecule?
The pKi was 4.77.

And the pKi [3]?
Its pKi is 4.60.

What does the source list for `COc1cccc2c1CCC([N+](C)(C)C)C2` (centres undefined)?
pKi [1]: 5.36; pKi [2]: 5.60; pKi [3]: 5.40

With `COc1cccc(/C=C/C[N+](C)(C)C)c1` as the molecule, how does the pKi [1] read?
Its pKi is 4.66.

What about the pKi [2] of the same molecule?
The pKi was 4.80.

What about the pKi [3] of the same molecule?
The pKi was 4.68.

How did the pKi [1] turn out when `CN1CCCC(OCc2cccnc2)C1` (centres undefined) was run?
The pKi was 4.34.

What about the pKi [2] of the same molecule?
Its pKi is 4.70.

And the pKi [3]?
Its pKi is 4.38.

What about the pEC50 [4] of the same molecule?
Its pEC50 is 4.30.

What about the Emax [5] of the same molecule?
Its Emax is 33%.

Which results are given for `COc1ccc(F)c(CC[N+](C)(C)C)c1`?
pKi [1]: 6.01; pKi [2]: 5.15; pKi [3]: 4.85; pEC50 [4]: 4.64; Emax [5]: 44%

What does the source list for `COc1cccc2c1CC([N+](C)(C)C)CC2` (centres undefined)?
pKi [1]: 6.03; pKi [2]: 6.00; pKi [3]: 5.70

What does the source list for `COc1cccc(C(=O)C[N+](C)(C)C)c1`?
pKi [1]: 5.62; pKi [2]: 6.77; Emax [6]: < 10%; pKi [3]: 6.68

With `COc1cccc2c1CC(C[N+](C)(C)C)CC2` (centres undefined) as the molecule, how does the pKi [1] read?
Its pKi is 5.89.

What about the pKi [2] of the same molecule?
The pKi was 5.74.

And the pKi [3]?
The pKi was 5.41.
